Reference: ChEMBL document CHEMBL1135744, “Design, synthesis, and structure-activity relationship of 6-alkynylpyrimidines as potent adenosine kinase inhibitors” (J Med Chem, 2002)
Activity calls are given as the source filed them. The calls are words filed in the database; no cut-off is given here.

Assays:
IMR-32 [1] = test: Evaluated in vitro for the inhibition of Adenosine (ADO) phosphorylation in intact cells.; assay type: functional, cell-based; settings: Homo sapiens
How it was run: (§1)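 IMR-32 human neuroblastoma cells were preincubated 10 min with compound (10^-11 to 10^-4 M), then given [U-14C]ADO (added as a 2 μM solution) for 20 min. Buffer was aspirated and cells were snap-frozen in liquid nitrogen, then thawed 20 min at room temperature. Supernatant was spotted on DE-81 disks, washed and counted by scintillation.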

Adenosine kinase = Adenosine kinase (Rattus norvegicus, UniProt Q64640); test: Evaluated in vitro for inhibitory activity against Adenosine kinase (AK)
How it was run: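 Rat brain cytosol was the adenosine kinase source. The mix held 64 mM Tris-HCl pH 7.5, 0.2 mM MgCl2, 1 mM ATP and 0.2 μM [U-14C]ADO or [2-3H]ADO, incubated 15 min at 23 °C. Aliquots were spotted onto DE-81 anion-exchange disks, washed in 2 mM ammonium formate, rinsed and dried. Bound radioactivity was counted by scintillation.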

IMR-32 [2] = test: Evaluated in vitro for the inhibition of Adenosine (ADO) phosphorylation in intact IMR-32 human neuroblastoma cells.; assay type: functional, cell-based; how it was run: as §1
Rattus norvegicus [3] = organism: Rattus norvegicus; test: Nociceptive paw flinching in rats assessed 30 min following an intraplantar injection of 5% formalin into the right hind paw.; assay type: functional; settings: 0.5 h
How it was run: (§2)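 Rats received an intraplantar injection of 5% formalin (50 μL) into the right hindpaw, and nociceptive flinching was scored 30 min afterward. Data are mean ± SEM, n = 6-8 per dose group.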

Rattus norvegicus [4] = organism: Rattus norvegicus; test: Antihyperalgesic effect in the carrageenan induced thermal hyperalgesia model; assay type: functional
Rattus norvegicus [5] = test: Nociceptive paw flinching in rats assessed 30 min following an intraplantar injection of 5% formalin into the right hind paw; NA=not active uM/Kg; assay type: functional, organism-based; how it was run: as §2
Rattus norvegicus [6] = test: Antihyperalgesic effect in the carrageenan induced thermal hyperalgesia model uM/Kg; assay type: functional, organism-based
Rattus norvegicus [7] = test: Nociceptive paw flinching in rats assessed 30 min following an intraplantar injection of 5% formalin into the right hind paw.; NA=not active uM/Kg; assay type: functional, organism-based; how it was run: as §2

Chain of Adenosine kinase (Q64640 whole entry): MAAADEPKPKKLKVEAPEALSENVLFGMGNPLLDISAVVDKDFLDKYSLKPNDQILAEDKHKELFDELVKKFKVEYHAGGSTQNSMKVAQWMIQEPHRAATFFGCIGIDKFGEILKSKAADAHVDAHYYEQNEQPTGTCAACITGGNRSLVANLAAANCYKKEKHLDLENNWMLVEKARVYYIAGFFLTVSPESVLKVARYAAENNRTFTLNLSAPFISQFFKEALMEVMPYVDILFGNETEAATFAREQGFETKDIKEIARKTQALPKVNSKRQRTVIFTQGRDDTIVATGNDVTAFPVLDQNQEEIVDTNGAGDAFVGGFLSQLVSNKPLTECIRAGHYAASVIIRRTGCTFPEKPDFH

SMILES | IC50 (IMR-32 [1]) | IC50 (Adenosine kinase) | IC50 (IMR-32 [2]) | other results
CN(c1cccc(Br)c1)c1c(N)ncnc1C#Cc1ccc(N2CCOCC2)nc1 |  | 28 nM | 280 nM | 
Nc1ncnc(C#Cc2ccc(N3CCOCC3)nc2)c1Cc1ccccc1 |  | 40 nM | 700 nM | ED50 (Rattus norvegicus [3]): 30 µmol/kg
CN(Cc1ccccc1)c1c(N)ncnc1C#Cc1ccc(N2CCOCC2)nc1 |  | 30 nM | 124 nM | ED50 (Rattus norvegicus [3]): 10 µmol/kg; ED50 (Rattus norvegicus [4]): 10 µmol/kg
Nc1cc(C#Cc2ccc(N3CCOCC3)nc2)ncn1 |  | 120 nM | > 1000 nM | 
Nc1ncnc(C#Cc2ccc(N3CCOCC3)nc2)c1CCCCc1ccccc1 | > 1000 nM | 45 nM |  | 
CN(Cc1ccc2ccccc2c1)c1c(N)ncnc1C#Cc1ccc(N2CCOCC2)nc1 |  | 246 nM | 388 nM | 
CN(Cc1ccccc1C(F)(F)F)c1c(N)ncnc1C#Cc1ccc(N2CCOCC2)nc1 | 276 nM | 40 nM |  | 
CN(Cc1ccc(Cl)c(Cl)c1)c1c(N)ncnc1C#Cc1ccc(N2CCOCC2)nc1 | 345 nM | 200 nM |  | 
CN(Cc1ccc(Cl)cc1)c1c(N)ncnc1C#Cc1ccc(N2CCOCC2)nc1 | 360 nM | 106 nM |  | 
CN(Cc1ccc(Br)cc1)c1c(N)ncnc1C#Cc1ccc(N2CCOCC2)nc1 | 515 nM | 90 nM |  | 
Nc1ncnc(C#Cc2ccc(N3CCOCC3)nc2)c1CN1CCc2ccccc2C1 |  | 40 nM | 1000 nM | 

These reach a lower IC50 (Adenosine kinase). Values come first.

IC50 (IMR-32 [1]) | IC50 (Adenosine kinase) | IC50 (IMR-32 [2]) | SMILES | other results
 | 22 nM | 1000 nM | Nc1ncnc(C#Cc2ccc(N3CCOCC3)nc2)c1Cc1cccc(Br)c1 | 
225 nM | 22 nM |  | CN(Cc1cccc(Cl)c1)c1c(N)ncnc1C#Cc1ccc(N2CCOCC2)nc1 | NA (Rattus norvegicus [7]): inactive; NA (Rattus norvegicus [6]): inactive
 | 15 nM | 100 nM | CN(Cc1ccccc1Cl)c1c(N)ncnc1C#Cc1ccc(N2CCOCC2)nc1 | ED50 (Rattus norvegicus [3]): 10 µmol/kg; ED50 (Rattus norvegicus [4]): 3 µmol/kg
 | 6 nM | 94 nM | Cc1ccccc1CN(C)c1c(N)ncnc1C#Cc1ccc(N2CCOCC2)nc1 | NA (Rattus norvegicus [5]): inactive; NA (Rattus norvegicus [6]): inactive
725 nM | 5 nM |  | CN(Cc1cccc(Br)c1)c1c(N)ncnc1C#Cc1ccc(N2CCOCC2)nc1 | 
 | 5 nM | 146 nM | CN(Cc1ccccc1Cl)Cc1c(N)ncnc1C#Cc1ccc(N2CCOCC2)nc1 | ED50 (Rattus norvegicus [3]): 30 µmol/kg; ED50 (Rattus norvegicus [4]): > 30 µmol/kg
220 nM | 4.5 nM |  | Nc1ncnc(C#Cc2ccc(N3CCOCC3)nc2)c1CCc1ccccc1 | 
 | 4 nM | 94 nM | Nc1ncnc(C#Cc2ccc(N3CCOCC3)nc2)c1CCCc1cccnc1 | NA (Rattus norvegicus [7]): inactive
 | 4 nM | 46 nM | Nc1ncnc(C#Cc2ccc(N3CCOCC3)nc2)c1CCCc1ccncc1 | NA (Rattus norvegicus [7]): inactive; ED50 (Rattus norvegicus [4]): 46 µmol/kg
 | 3.5 nM | 198 nM | COc1ccc(CCCc2c(N)ncnc2C#Cc2ccc(N3CCOCC3)nc2)cc1 | ED50 (Rattus norvegicus [3]): 20 µmol/kg; ED50 (Rattus norvegicus [4]): > 30 µmol/kg
580 nM | 3.5 nM |  | Nc1ncnc(C#Cc2ccc(N3CCOCC3)nc2)c1CCCc1cccc(Br)c1 | 
 | 2.5 nM | 70 nM | Nc1ncnc(C#Cc2ccc(N3CCOCC3)nc2)c1CCCc1ccccc1 | ED50 (Rattus norvegicus [3]): 8 µmol/kg; ED50 (Rattus norvegicus [4]): > 30 µmol/kg
188 nM | 2.5 nM |  | Nc1ncnc(C#Cc2ccc(N3CCOCC3)nc2)c1CCCc1ccccc1Cl | 
565 nM | 2 nM |  | Nc1ncnc(C#Cc2ccc(N3CCOCC3)nc2)c1CCCc1ccc(Br)cc1 | 
 | 2 nM | 118 nM | CN(Cc1ccccc1)Cc1c(N)ncnc1C#Cc1ccc(N2CCOCC2)nc1 | NA (Rattus norvegicus [7]): inactive; ED50 (Rattus norvegicus [4]): 5 µmol/kg
